This note sets out measurements from ChEMBL document CHEMBL1150247, “Structural determinants for affinity enhancement of a dual antagonist peptide entry inhibitor of human immunodeficiency virus type-1” (J Med Chem, 2008).

Data set [1] is described as follows: Binding affinity to immobilized HIV1 YU2 gp120 by surface plasmon resonance method. Also noted: species or system Human immunodeficiency virus 1. An outline of the steps:
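YU2 gp120 (Drosophila S2-expressed, F105-affinity purified) amine-coupled to CM5 chip (~4000 RU); peptides in PBS injected at 15 μL/min, 5 min association, 5 min dissociation. Buffer and anti-IL5Rα 2B6R control-surface responses subtracted; kinetic constants fitted in BIAevaluation.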

The nature of data set [2]: Inhibition of HIV1 YU2 gp120 binding to immobilized CD4 by surface plasmon resonance method. Also noted: species or system Human immunodeficiency virus 1. On the technique in general: Surface plasmon resonance follows binding to a sensor surface in real time, without labels.
Data set [3] has as its system Human immunodeficiency virus 1. The data set is described as follows: Antiviral activity against HIV1 BaL in CCR5 expressing P4 cells after 2 hrs. The data set is classed as functional, organism-based. The following applies: Human immunodeficiency virus 1, BaL, P4, 2 h. An outline of the steps: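 P4-CCR5 cells (DMEM, 10% FBS, puromycin) seeded 1.2×10^4/well ~18 h ahead; exposed 2 h to HIV-1 BaL plus peptide, washed, cultured 46 more h; infection read by β-galactosidase reporter assay. Infectivity relative to mock-treated infected cells; IC50 from sigmoidal dose-response fit; two independent experiments combined.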

Data set [4] in a line: Cytotoxicity against CCR5 expressing human P4 cells after 2 hrs by MTT assay. Particulars: p4, 2 h. The data set is classed as cell-based. An outline of the steps:
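P4-CCR5 cells seeded 4×10^4/well ~18 h ahead, exposed 2 h to varying peptide concentrations, washed, then viability by MTT; triplicate in two independent assays.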
On the technique in general: Formazan colour is commonly taken as a measure of viable cells.

Data set [5] in a line: Inhibition of HIV1 YU2 gp120 binding to immobilized CD4 binding site specific b6 monoclonal antibody by surface plasmon resonance method. Also noted: species or system Human immunodeficiency virus 1.
The nature of data set [6]: Inhibition of HIV1 YU2 gp120 binding to immobilized CD4 binding site specific immunoglobulin G b12 monoclonal antibody by surface plasmon resonance method. Set-up: species or system Human immunodeficiency virus 1.
Data set [7] in a line: Inhibition of HIV1 YU2 gp120 binding to immobilized CD4 binding site specific F105 monoclonal antibody by surface plasmon resonance method. Also noted: species or system Human immunodeficiency virus 1.
The nature of data set [8]: Inhibition of HIV1 YU2 gp120 binding to immobilized CD4 induced 17b monoclonal antibody by surface plasmon resonance method. Set-up: species or system Human immunodeficiency virus 1.

The term Kd denotes the concentration at which binding is half-saturated. `CC[C@H](C)[C@H](NC(=O)[C@@H](N)CCCNC(=N)N)C(=O)N[C@@H](CC(N)=O)C(=O)N[C@@H](CC(N)=O)C(=O)N[C@H](C(=O)N1C[C@@H](n2cc(-c3cc(C)c(C)cc3C)nn2)C[C@H]1C(=O)N[C@@H](Cc1c[nH]c2ccccc12)C(=O)N[C@@H](CO)C(=O)N[C@@H](CCC(=O)O)C(=O)N[C@@H](C)C(=O)N[C@@H](CCSC)C(=O)N[C@@H](CCSC)C(=O)O)[C@@H](C)CC` displayed a Kd in data set [1] of 160 nM.

`CC[C@H](C)[C@H](NC(=O)[C@@H](N)CCCNC(=N)N)C(=O)N[C@@H](CC(N)=O)C(=O)N[C@@H](CC(N)=O)C(=O)N[C@H](C(=O)N1C[C@@H](n2cc(C3=CCCCC3)nn2)C[C@H]1C(=O)N[C@@H](Cc1c[nH]c2ccccc12)C(=O)N[C@@H](CO)C(=O)N[C@@H](CCC(=O)O)C(=O)N[C@@H](C)C(=O)N[C@@H](CCSC)C(=O)N[C@@H](CCSC)C(=O)O)[C@@H](C)CC` gave a Kd in data set [1] of 98 nM. In data set [1], `CC[C@H](C)[C@H](NC(=O)[C@@H](N)CCCNC(=N)N)C(=O)N[C@@H](CC(N)=O)C(=O)N[C@@H](CC(N)=O)C(=O)N[C@H](C(=O)N1C[C@@H](n2cc(CSc3ccccc3)nn2)C[C@H]1C(=O)N[C@@H](Cc1c[nH]c2ccccc12)C(=O)N[C@@H](CO)C(=O)N[C@@H](CCC(=O)O)C(=O)N[C@@H](C)C(=O)N[C@@H](CCSC)C(=O)N[C@@H](CCSC)C(=O)O)[C@@H](C)CC` displayed a Kd of 115 nM. Compound `CC[C@H](C)[C@H](NC(=O)[C@@H](N)CCCNC(=N)N)C(=O)N[C@@H](CC(N)=O)C(=O)N[C@@H](CC(N)=O)C(=O)N[C@H](C(=O)N1C[C@@H](n2cc(-c3cc(C)ccc3C)nn2)C[C@H]1C(=O)N[C@@H](Cc1c[nH]c2ccccc12)C(=O)N[C@@H](CO)C(=O)N[C@@H](CCC(=O)O)C(=O)N[C@@H](C)C(=O)N[C@@H](CCSC)C(=O)N[C@@H](CCSC)C(=O)O)[C@@H](C)CC` came in with a Kd in data set [1] of 741 nM. The IC50 is the midpoint of a concentration-inhibition curve. A higher IC50 goes with weaker potency. Turning to `CCc1ccc(-c2cn([C@H]3C[C@@H](C(=O)N[C@@H](Cc4c[nH]c5ccccc45)C(=O)N[C@@H](CO)C(=O)N[C@@H](CCC(=O)O)C(=O)N[C@@H](C)C(=O)N[C@@H](CCSC)C(=O)N[C@@H](CCSC)C(=O)O)N(C(=O)[C@@H](NC(=O)[C@H](CC(N)=O)NC(=O)[C@H](CC(N)=O)NC(=O)[C@@H](NC(=O)[C@@H](N)CCCNC(=N)N)[C@@H](C)CC)[C@@H](C)CC)C3)nn2)cc1`, the IC50 was found to be 146 nM in data set [2]; 418 nM in data set [3]; 235 nM in data set [5]; 191 nM in data set [6]; 137 nM in data set [7]; 177 nM in data set [8]. The Activity entry in data set [4] is “Non-toxic”. The compound also gave a Kd in data set [1] of 9 nM. In data set [1], `CC[C@H](C)[C@H](NC(=O)[C@@H](N)CCCNC(=N)N)C(=O)N[C@@H](CC(N)=O)C(=O)N[C@@H](CC(N)=O)C(=O)N[C@H](C(=O)N1C[C@@H](n2cc(-c3ccc(F)c(C)c3)nn2)C[C@H]1C(=O)N[C@@H](Cc1c[nH]c2ccccc12)C(=O)N[C@@H](CO)C(=O)N[C@@H](CCC(=O)O)C(=O)N[C@@H](C)C(=O)N[C@@H](CCSC)C(=O)N[C@@H](CCSC)C(=O)O)[C@@H](C)CC` showed a Kd of 38 nM. That is a double-digit nanomolar value. With `CC[C@H](C)[C@H](NC(=O)[C@@H](N)CCCNC(=N)N)C(=O)N[C@@H](CC(N)=O)C(=O)N[C@@H](CC(N)=O)C(=O)N[C@H](C(=O)N1C[C@@H](n2cc(-c3ccc(CCc4ccccc4)cc3)nn2)C[C@H]1C(=O)N[C@@H](Cc1c[nH]c2ccccc12)C(=O)N[C@@H](CO)C(=O)N[C@@H](CCC(=O)O)C(=O)N[C@@H](C)C(=O)N[C@@H](CCSC)C(=O)N[C@@H](CCSC)C(=O)O)[C@@H](C)CC`, the IC50 in data set [2] worked out at 99 nM; in data set [3] it was 610000 nM; in data set [5], 85 nM; in data set [6], 65 nM; in data set [7], 23 nM; in data set [8] it was 129 nM. For the same compound, the Activity entry in data set [4] is “Non-toxic”. In data set [1], `CC[C@H](C)[C@H](NC(=O)[C@@H](N)CCCNC(=N)N)C(=O)N[C@@H](CC(N)=O)C(=O)N[C@@H](CC(N)=O)C(=O)N[C@H](C(=O)N1C[C@@H](n2cc(-c3ccccc3OC)nn2)C[C@H]1C(=O)N[C@@H](Cc1c[nH]c2ccccc12)C(=O)N[C@@H](CO)C(=O)N[C@@H](CCC(=O)O)C(=O)N[C@@H](C)C(=O)N[C@@H](CCSC)C(=O)N[C@@H](CCSC)C(=O)O)[C@@H](C)CC` returned a Kd of 14000 nM. Compound `CC[C@H](C)[C@H](NC(=O)[C@@H](N)CCCNC(=N)N)C(=O)N[C@@H](CC(N)=O)C(=O)N[C@@H](CC(N)=O)C(=O)N[C@H](C(=O)N1C[C@@H](n2cc(-c3ccc(OC)cc3)nn2)C[C@H]1C(=O)N[C@@H](Cc1c[nH]c2ccccc12)C(=O)N[C@@H](CO)C(=O)N[C@@H](CCC(=O)O)C(=O)N[C@@H](C)C(=O)N[C@@H](CCSC)C(=O)N[C@@H](CCSC)C(=O)O)[C@@H](C)CC` returned a Kd in data set [1] of 154 nM. For the compound `CC[C@H](C)[C@H](NC(=O)[C@@H](N)CCCNC(=N)N)C(=O)N[C@@H](CC(N)=O)C(=O)N[C@@H](CC(N)=O)C(=O)N[C@H](C(=O)N1C[C@@H](n2cc(-c3ccccc3C)nn2)C[C@H]1C(=O)N[C@@H](Cc1c[nH]c2ccccc12)C(=O)N[C@@H](CO)C(=O)N[C@@H](CCC(=O)O)C(=O)N[C@@H](C)C(=O)N[C@@H](CCSC)C(=O)N[C@@H](CCSC)C(=O)O)[C@@H](C)CC`, binding in data set [1] was characterised by a dissociation constant (Kd) of 128 nM. As for `CC[C@H](C)[C@H](NC(=O)[C@@H](N)CCCNC(=N)N)C(=O)N[C@@H](CC(N)=O)C(=O)N[C@@H](CC(N)=O)C(=O)N[C@H](C(=O)N1C[C@@H](n2cc(-c3ccccc3CO)nn2)C[C@H]1C(=O)N[C@@H](Cc1c[nH]c2ccccc12)C(=O)N[C@@H](CO)C(=O)N[C@@H](CCC(=O)O)C(=O)N[C@@H](C)C(=O)N[C@@H](CCSC)C(=O)N[C@@H](CCSC)C(=O)O)[C@@H](C)CC`, the affinity in data set [1], expressed as Kd, was 1930 nM. Compared with the last compound, the Kd is about 15-fold higher. `CC[C@H](C)[C@H](NC(=O)[C@@H](N)CCCNC(=N)N)C(=O)N[C@@H](CC(N)=O)C(=O)N[C@@H](CC(N)=O)C(=O)N[C@H](C(=O)N1C[C@@H](n2cc(-c3cccc(C)c3)nn2)C[C@H]1C(=O)N[C@@H](Cc1c[nH]c2ccccc12)C(=O)N[C@@H](CO)C(=O)N[C@@H](CCC(=O)O)C(=O)N[C@@H](C)C(=O)N[C@@H](CCSC)C(=O)N[C@@H](CCSC)C(=O)O)[C@@H](C)CC` came in with a Kd in data set [1] of 83 nM. Compared with the last compound, the Kd is about 23-fold lower. On the same count and under the same terms, in the case of `CC[C@H](C)[C@H](NC(=O)[C@@H](N)CCCNC(=N)N)C(=O)N[C@@H](CC(N)=O)C(=O)N[C@@H](CC(N)=O)C(=O)N[C@H](C(=O)N1C[C@@H](n2cc(-c3ccccc3N)nn2)C[C@H]1C(=O)N[C@@H](Cc1c[nH]c2ccccc12)C(=O)N[C@@H](CO)C(=O)N[C@@H](CCC(=O)O)C(=O)N[C@@H](C)C(=O)N[C@@H](CCSC)C(=O)N[C@@H](CCSC)C(=O)O)[C@@H](C)CC` it was 25000 nM; in that of `CC[C@H](C)[C@H](NC(=O)[C@@H](N)CCCNC(=N)N)C(=O)N[C@@H](CC(N)=O)C(=O)N[C@@H](CC(N)=O)C(=O)N[C@H](C(=O)N1C[C@H](n2cc(-c3ccccc3)nn2)C[C@H]1C(=O)N[C@@H](Cc1c[nH]c2ccccc12)C(=O)N[C@@H](CO)C(=O)N[C@@H](CCC(=O)O)C(=O)N[C@@H](C)C(=O)N[C@@H](CCSC)C(=O)N[C@@H](CCSC)C(=O)O)[C@@H](C)CC`, 2700 nM; in that of `CC[C@H](C)[C@H](NC(=O)[C@@H](N)CCCNC(=N)N)C(=O)N[C@@H](CC(N)=O)C(=O)N[C@@H](CC(N)=O)C(=O)N[C@H](C(=O)N1C[C@@H](n2cc(-c3cccc4ccccc34)nn2)C[C@H]1C(=O)N[C@@H](Cc1c[nH]c2ccccc12)C(=O)N[C@@H](CO)C(=O)N[C@@H](CCC(=O)O)C(=O)N[C@@H](C)C(=O)N[C@@H](CCSC)C(=O)N[C@@H](CCSC)C(=O)O)[C@@H](C)CC`, 54 nM. The compound `CC[C@H](C)[C@H](NC(=O)[C@@H](N)CCCNC(=N)N)C(=O)N[C@@H](CC(N)=O)C(=O)N[C@@H](CC(N)=O)C(=O)N[C@H](C(=O)N1C[C@@H](n2cc(-c3ccc(F)cc3)nn2)C[C@H]1C(=O)N[C@@H](Cc1c[nH]c2ccccc12)C(=O)N[C@@H](CO)C(=O)N[C@@H](CCC(=O)O)C(=O)N[C@@H](C)C(=O)N[C@@H](CCSC)C(=O)N[C@@H](CCSC)C(=O)O)[C@@H](C)CC` registered a Kd in data set [1] of 91 nM. This Kd lies about 1.7-fold higher than the previous one.

Turning to `CC[C@H](C)[C@H](NC(=O)[C@@H](N)CCCNC(=N)N)C(=O)N[C@@H](CC(N)=O)C(=O)N[C@@H](CC(N)=O)C(=O)N[C@H](C(=O)N1C[C@@H](n2cc(-c3ccc(N)cc3)nn2)C[C@H]1C(=O)N[C@@H](Cc1c[nH]c2ccccc12)C(=O)N[C@@H](CO)C(=O)N[C@@H](CCC(=O)O)C(=O)N[C@@H](C)C(=O)N[C@@H](CCSC)C(=O)N[C@@H](CCSC)C(=O)O)[C@@H](C)CC`, in data set [1], the Kd stood at 437 nM. In the case of `CC[C@H](C)[C@H](NC(=O)[C@@H](N)CCCNC(=N)N)C(=O)N[C@@H](CC(N)=O)C(=O)N[C@@H](CC(N)=O)C(=O)N[C@H](C(=O)N1C[C@@H](n2cc(Cn3nnc4ccccc43)nn2)C[C@H]1C(=O)N[C@@H](Cc1c[nH]c2ccccc12)C(=O)N[C@@H](CO)C(=O)N[C@@H](CCC(=O)O)C(=O)N[C@@H](C)C(=O)N[C@@H](CCSC)C(=O)N[C@@H](CCSC)C(=O)O)[C@@H](C)CC`, the Kd in data set [1] amounted to 388 nM.
